Experimental data published in ChEMBL document CHEMBL1629575, “Clinical outcomes, safety, and pharmacokinetics of OPT-80 in a phase 2 trial with patients with Clostridium difficile infection” (Antimicrob Agents Chemother, 2009).
In brackets after ≈: the same amount, converted by molar mass.

Tests used:
[1] = test system: Clostridioides difficile; assay: Antimicrobial activity against Clostridium difficile; format: functional
[2] = test system: Clostridioides difficile; assay: Antimicrobial activity against Clostridium difficile infected in patient assessed as clinical failure at 100 […], po every 12 hrs for 10 days; format: functional
How it was run: (§1)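 Phase 2 open-label randomized dose-ranging trial; adults with mild to moderate CDI (primary episode or first relapse, positive toxin by EIA or cytotoxicity assay), oral dosing for 10 days. Clinical failure was defined as the need for additional therapy during the treatment period. Failures underwent C. difficile culture and toxin testing.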

[3] = test system: Clostridioides difficile; assay: Antimicrobial activity against Clostridium difficile infected in patient assessed as recurrence of diarrhea within 6 weeks after treatment at 400 mg/kg, po every 12 hrs for 10 days; format: functional
[4] = test system: Clostridioides difficile; assay: Antimicrobial activity against Clostridium difficile infected in patient assessed as percentage of patient require no further treatment at 100 […], po every 12 hrs for 10 days; format: functional; how it was run: as §1
[5] = test system: Clostridioides difficile; assay: Antimicrobial activity against Clostridium difficile infected in patient assessed as resolving of diarrhea after 10 days at 400 […], po every 12 hrs for 10 days; format: functional
How it was run: (§2)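 Open-label randomized phase 2 trial in mild to moderate CDI patients, oral dosing over a 10-day regimen. Resolution of diarrhea was defined as the first day with one or two non-watery, non-loose stools in 24 h, sustained through treatment up to study day 10. Time to resolution was counted from the first dose.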

[6] = test system: Clostridioides difficile; assay: Antimicrobial activity against Clostridium difficile infected in patient assessed as complete relief of clostridium difficile associated diarrhea symptom in patient at 400 […], po every 12 hrs for 10 days; format: functional
[7] = test system: Clostridioides difficile; assay: Antimicrobial activity against Clostridium difficile infected in patient assessed as resolution of diarrhea on day 10 at 200 […], po every 12 hrs for 10 days; format: functional; how it was run: as §2
[8] = test system: Clostridioides difficile; assay: Antimicrobial activity against Clostridium difficile infected in patient assessed as complete relief of clostridium difficile associated diarrhea symptom in patient at 200 […], po every 12 hrs for 10 days; format: functional
[9] = test system: Clostridioides difficile; assay: Antimicrobial activity against Clostridium difficile infected in patient assessed as incomplete relief of clostridium difficile associated diarrhea symptom in patient at 100 […], po every 12 hrs for 10 days; format: functional
[10] = test system: Clostridioides difficile; assay: Antimicrobial activity against Clostridium difficile infected in patient assessed as resolution of diarrhea on day 10 at 100 […], po every 12 hrs for 10 days; format: functional; how it was run: as §2
[11] = Drug level in clostridium difficile infected patient feces at 200 […], po every 12 hrs for 10 days by RP-HPLC/MS; format: ADME, organism-based; parameters: route oral; conditions: human, faeces, read-out: Activity
How it was run: (§3)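 The complete 24-h stool output was collected on day 10 (or the final dosing day if treatment stopped early) and frozen at −80°C. Stool was homogenized in acetonitrile-acetic acid, diluted with acetonitrile, spiked with OP-1393 internal standard, and analysed by RP-HPLC-MS/MS. The assay standard range for parent was 10 to 2,000 ng/ml. Results are reported as mean ± SD in μg/g.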

[12] = Drug level in clostridium difficile infected patient plasma at 400 […], po every 12 hrs for 10 days by RP-HPLC/MS; format: ADME, organism-based; parameters: route oral; conditions: human, read-out: Activity
How it was run: (§4)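 Plasma was sampled 0.5 h before and 2 h after dosing on the first and last days of the 10-day oral regimen. Samples were methanol-acetic acid precipitated with OP-1393 internal standard, C18 solid-phase extracted, and analysed by RP-HPLC (40°C column) with tandem quadrupole MS. Assay range was 5 to 1,000 ng/ml for parent and OP-1118.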

[13] = test system: Clostridioides difficile; assay: Antimicrobial activity against Clostridium difficile infected in patient assessed as percentage of patient require further treatment at 400 […], po every 12 hrs for 10 days; format: functional; how it was run: as §1
[14] = test system: Clostridioides difficile; assay: Antimicrobial activity against Clostridium difficile infected in patient assessed as percentage of patient require further treatment at 100 […], po every 12 hrs for 10 days; format: functional; how it was run: as §1
[15] = test system: Clostridioides difficile; assay: Antimicrobial activity against Clostridium difficile infected in patient assessed as percentage of patient require no further treatment at 200 […], po every 12 hrs for 10 days; format: functional; how it was run: as §1
[16] = test system: Clostridioides difficile; assay: Antimicrobial activity against Clostridium difficile infected in patient assessed as clinical failure at 400 […], po every 12 hrs for 10 days; format: functional; how it was run: as §1
[17] = test system: Clostridioides difficile; assay: Antimicrobial activity against Clostridium difficile infected in patient assessed as percentage of patient require no further treatment at 400 […], po every 12 hrs for 10 days; format: functional; how it was run: as §1
[18] = Drug level in clostridium difficile infected patient feces at 100 […], po every 12 hrs for 10 days by RP-HPLC/MS; format: ADME, organism-based; parameters: route oral; conditions: human, faeces, read-out: Activity; how it was run: as §3
[19] = Drug level in clostridium difficile infected patient plasma at 100 […], po every 12 hrs for 10 days by RP-HPLC/MS; format: ADME, organism-based; parameters: route oral; conditions: human, read-out: Activity; how it was run: as §4
[20] = test system: Clostridioides difficile; assay: Antimicrobial activity against Clostridium difficile infected in patient assessed as resolving of diarrhea after 10 days at 100 […], po every 12 hrs for 10 days; format: functional; how it was run: as §2
[21] = test system: Clostridioides difficile; assay: Antimicrobial activity against Clostridium difficile infected in patient assessed as recurrence of diarrhea within 6 weeks after treatment at 100 […], po every 12 hrs for 10 days; format: functional
[22] = test system: Clostridioides difficile; assay: Antimicrobial activity against Clostridium difficile infected in patient assessed as incomplete relief of clostridium difficile associated diarrhea symptom in patient at 200 […], po every 12 hrs for 10 days; format: functional
[23] = test system: Clostridioides difficile; assay: Antimicrobial activity against Clostridium difficile infected in patient assessed as complete relief of clostridium difficile associated diarrhea symptom in patient at 100 […], po every 12 hrs for 10 days; format: functional
[24] = test system: Clostridioides difficile; assay: Antimicrobial activity against Clostridium difficile infected in patient assessed as resolution of diarrhea on day 10 at 400 […], po every 12 hrs for 10 days; format: functional; how it was run: as §2
[25] = test system: Plasma; assay: Drug level in clostridium difficile infected patient plasma at 200 […], po every 12 hrs for 10 days by RP-HPLC/MS; format: ADME, organism-based; parameters: route oral; conditions: human, in vivo; how it was run: as §4
[26] = test system: Clostridioides difficile; assay: Antimicrobial activity against Clostridium difficile infected in patient assessed as clinical failure at 200 […], po every 12 hrs for 10 days; format: functional; how it was run: as §1
[27] = test system: Clostridioides difficile; assay: Antimicrobial activity against Clostridium difficile infected in patient assessed as recurrence of diarrhea within 6 weeks after treatment at 200 mg/kg, po every 12 hrs for 10 days; format: functional
[28] = test system: Clostridioides difficile; assay: Antimicrobial activity against Clostridium difficile infected in patient assessed as incomplete relief of clostridium difficile associated diarrhea symptom in patient at 400 […], po every 12 hrs for 10 days; format: functional
[29] = Drug level in clostridium difficile infected patient feces at 400 […], po every 12 hrs for 10 days by RP-HPLC/MS; format: ADME, organism-based; parameters: route oral; conditions: human, faeces, read-out: Activity; how it was run: as §3
[30] = test system: Clostridioides difficile; assay: Antimicrobial activity against Clostridium difficile infected in patient assessed as percentage of patient require further treatment at 200 […], po every 12 hrs for 10 days; format: functional; how it was run: as §1
[31] = test system: Clostridioides difficile; assay: Antimicrobial activity against Clostridium difficile infected in patient assessed as resolving of diarrhea after 10 days at 200 […], po every 12 hrs for 10 days; format: functional; how it was run: as §2
[32] = Drug level in clostridium difficile infected patient feces assessed as OP-1118 metabolite level at 100 […], po every 12 hrs for 10 days by RP-HPLC/MS; format: ADME, organism-based; parameters: route oral; conditions: human, in vivo; how it was run: as §3
[33] = test system: Plasma; assay: Drug level in clostridium difficile infected patient plasma assessed as OP-1118 metabolite level at 400 […], po every 12 hrs for 10 days by RP-HPLC/MS; format: ADME, organism-based; parameters: route oral; conditions: human, in vivo; how it was run: as §4
[34] = test system: Plasma; assay: Drug level in clostridium difficile infected patient plasma assessed as OP-1118 metabolite level at 200 […], po every 12 hrs for 10 days by RP-HPLC/MS; format: ADME, organism-based; parameters: route oral; conditions: human, in vivo; how it was run: as §4
[35] = Drug level in clostridium difficile infected patient feces assessed as OP-1118 metabolite level at 200 […], po every 12 hrs for 10 days by RP-HPLC/MS; format: ADME, organism-based; parameters: route oral; conditions: human, in vivo; how it was run: as §3
[36] = Drug level in clostridium difficile infected patient feces assessed as OP-1118 metabolite level at 400 […], po every 12 hrs for 10 days by RP-HPLC/MS; format: ADME, organism-based; parameters: route oral; conditions: human, in vivo; how it was run: as §3
[37] = test system: Plasma; assay: Drug level in clostridium difficile infected patient plasma assessed as OP-1118 metabolite level at 100 […], po every 12 hrs for 10 days by RP-HPLC/MS; format: ADME, organism-based; parameters: route oral; conditions: human, in vivo; how it was run: as §4

CN[C@H](CC(C)C)C(=O)N[C@H]1C(=O)N[C@@H](CC(N)=O)C(=O)N[C@H]2C(=O)N[C@H]3C(=O)N[C@H](C(=O)N[C@H](C(=O)O)c4cc(O)cc(O)c4-c4cc3ccc4O)[C@H](O)c3ccc(c(Cl)c3)Oc3cc2cc(c3O[C@@H]2O[C@H](CO)[C@@H](O)[C@H](O)[C@H]2O[C@H]2C[C@](C)(N)[C@H](O)[C@H](C)O2)Oc2ccc(cc2Cl)[C@H]1O [VANCOMYCIN]
MIC90 [1]: 2 µg/mL (≈ 1.38 µM)

CCc1c(Cl)c(O)c(Cl)c(O)c1C(=O)O[C@H]1[C@H](O)[C@H](OC)[C@H](OC/C2=C\C=C\C[C@H](O)/C(C)=C/[C@H](CC)[C@@H](O[C@@H]3OC(C)(C)[C@@H](OC(=O)C(C)C)[C@H](O)[C@@H]3O)/C(C)=C/C(C)=C/C[C@@H]([C@@H](C)O)OC2=O)O[C@@H]1C [FIDAXOMICIN]
Activity [2]: 14%
Activity [3]: 6.3%
Activity [4]: 31.3%
Activity [5]: 6%
Activity [6]: 86.7%
Activity [7]: 80%
Activity [8]: 50%
Activity [9]: 56.3%
Activity [10]: 71%
concentration at 10 days [11]: 442000 ng/g
concentration at 10 days [12]: 84.9 ng/mL
Activity [13]: 0%
Activity [14]: 12.5%
Activity [15]: 18.8%
Activity [16]: 0%
Activity [17]: 13.3%
concentration at 10 days [18]: 256000 ng/g
concentration at 10 days [19]: 12.3 ng/mL
Activity [20]: 14%
Activity [21]: 8.3%
Activity [22]: 37.5%
MIC90 [1]: 0.125 µg/mL (≈ 0.118 µM)
Activity [23]: 37.5%
Activity [24]: 94%
Activity [25]: 9.37e-05 mg/mL
Activity [26]: 13%
Activity [27]: 0%
Activity [28]: 13.3%
concentration at 10 days [29]: 1.43e+06 ng/g
Activity [30]: 12.5%
Activity [31]: 7%

CCc1c(Cl)c(O)c(Cl)c(O)c1C(=O)O[C@H]1[C@H](O)[C@H](OC)[C@H](OC/C2=C\C=C\C[C@H](O)/C(C)=C/[C@H](CC)[C@@H](O[C@@H]3OC(C)(C)[C@@H](O)[C@H](O)[C@@H]3O)/C(C)=C/C(C)=C/C[C@@H]([C@@H](C)O)OC2=O)O[C@@H]1C
Activity [32]: 393 µg/g
Activity [33]: 402.3 ng/mL
Activity [34]: 154.3 ng/mL
Activity [35]: 430 µg/g
Activity [36]: 760 µg/g
Activity [37]: 77.2 ng/mL

Cc1ncc([N+](=O)[O-])n1CCO [METRONIDAZOLE]
MIC90 [1]: 0.5 µg/mL (≈ 2.92 µM)
